ChEMBL document CHEMBL5705890, “Antitumor activity of an allosteric inhibitor of centromere-associated protein-E” (Proc Natl Acad Sci U S A, 2010)

Columns and labels:
[1] = target: T1, Centromere-associated protein E (Homo sapiens, UniProt Q02224); test: Binding affinity to wild-type human CENP-E assessed as inhibition constant
How it was run: (§1)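 CENP-E motor domain (residues 2–340, C-terminal 6-his, from E. coli BL21(DE3)) run in MT-stimulated ATPase with 500 μM ATP, 5 μM paclitaxel-stabilized MT, 1 nM enzyme in PEM25 buffer, pH 6.8. Apparent Ki taken from the concentration-response curves with explicit correction for enzyme concentration.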

[2] = target: T1, Centromere-associated protein E; test: Inhibition of microtubule-stimulated ATPase activity of C-terminal 6-his-tagged CENP-E (2 to 340 residues)(unknown origin) expressed in Escherichia coli BL21(DE3) in presence of ATP
How it was run: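 Steady-state ATPase of CENP-E motor domain, residues 2–340 with C-terminal 6-His tag, expressed in E. coli BL21(DE3). Run at 1 nM enzyme, 500 μM ATP and 5 μM paclitaxel-stabilized microtubules in PEM25 (25 mM PIPES-K pH 6.8, 2 mM MgCl2, 1 mM EGTA) plus 10 μM paclitaxel. IC50 taken from concentration-response curves.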

Centromere protein E = Centromere protein E (Canis lupus familiaris, UniProt A0A8P0P634); test: Binding affinity to wild-type dog CENP-E assessed as inhibition constant
[3] = target: T1, Centromere-associated protein E; test: Competitive-like binding affinity to C-terminal 6-his-tagged CENP-E (2 to 340 residues)(unknown origin) expressed in Escherichia coli BL21(DE3) assessed as apparent inhibition constant in presence of ATP; settings: read-out: Ki(app)
[4] = target: Centromere-associated protein E (Homo sapiens, UniProt Q02224, I182L/K184T/T183A); test: Binding affinity to human CENP-E I182L/T183A/K184T mutant assessed as inhibition constant
[5] = target: Centromere-associated protein E (Mus musculus, UniProt Q6RT24); test: Binding affinity to wild-type mouse CENP-E assessed as inhibition constant
Centromere-associated protein E (Mus musculus, UniProt Q6RT24), sequence (Q6RT24 whole entry, the tested form may be a part): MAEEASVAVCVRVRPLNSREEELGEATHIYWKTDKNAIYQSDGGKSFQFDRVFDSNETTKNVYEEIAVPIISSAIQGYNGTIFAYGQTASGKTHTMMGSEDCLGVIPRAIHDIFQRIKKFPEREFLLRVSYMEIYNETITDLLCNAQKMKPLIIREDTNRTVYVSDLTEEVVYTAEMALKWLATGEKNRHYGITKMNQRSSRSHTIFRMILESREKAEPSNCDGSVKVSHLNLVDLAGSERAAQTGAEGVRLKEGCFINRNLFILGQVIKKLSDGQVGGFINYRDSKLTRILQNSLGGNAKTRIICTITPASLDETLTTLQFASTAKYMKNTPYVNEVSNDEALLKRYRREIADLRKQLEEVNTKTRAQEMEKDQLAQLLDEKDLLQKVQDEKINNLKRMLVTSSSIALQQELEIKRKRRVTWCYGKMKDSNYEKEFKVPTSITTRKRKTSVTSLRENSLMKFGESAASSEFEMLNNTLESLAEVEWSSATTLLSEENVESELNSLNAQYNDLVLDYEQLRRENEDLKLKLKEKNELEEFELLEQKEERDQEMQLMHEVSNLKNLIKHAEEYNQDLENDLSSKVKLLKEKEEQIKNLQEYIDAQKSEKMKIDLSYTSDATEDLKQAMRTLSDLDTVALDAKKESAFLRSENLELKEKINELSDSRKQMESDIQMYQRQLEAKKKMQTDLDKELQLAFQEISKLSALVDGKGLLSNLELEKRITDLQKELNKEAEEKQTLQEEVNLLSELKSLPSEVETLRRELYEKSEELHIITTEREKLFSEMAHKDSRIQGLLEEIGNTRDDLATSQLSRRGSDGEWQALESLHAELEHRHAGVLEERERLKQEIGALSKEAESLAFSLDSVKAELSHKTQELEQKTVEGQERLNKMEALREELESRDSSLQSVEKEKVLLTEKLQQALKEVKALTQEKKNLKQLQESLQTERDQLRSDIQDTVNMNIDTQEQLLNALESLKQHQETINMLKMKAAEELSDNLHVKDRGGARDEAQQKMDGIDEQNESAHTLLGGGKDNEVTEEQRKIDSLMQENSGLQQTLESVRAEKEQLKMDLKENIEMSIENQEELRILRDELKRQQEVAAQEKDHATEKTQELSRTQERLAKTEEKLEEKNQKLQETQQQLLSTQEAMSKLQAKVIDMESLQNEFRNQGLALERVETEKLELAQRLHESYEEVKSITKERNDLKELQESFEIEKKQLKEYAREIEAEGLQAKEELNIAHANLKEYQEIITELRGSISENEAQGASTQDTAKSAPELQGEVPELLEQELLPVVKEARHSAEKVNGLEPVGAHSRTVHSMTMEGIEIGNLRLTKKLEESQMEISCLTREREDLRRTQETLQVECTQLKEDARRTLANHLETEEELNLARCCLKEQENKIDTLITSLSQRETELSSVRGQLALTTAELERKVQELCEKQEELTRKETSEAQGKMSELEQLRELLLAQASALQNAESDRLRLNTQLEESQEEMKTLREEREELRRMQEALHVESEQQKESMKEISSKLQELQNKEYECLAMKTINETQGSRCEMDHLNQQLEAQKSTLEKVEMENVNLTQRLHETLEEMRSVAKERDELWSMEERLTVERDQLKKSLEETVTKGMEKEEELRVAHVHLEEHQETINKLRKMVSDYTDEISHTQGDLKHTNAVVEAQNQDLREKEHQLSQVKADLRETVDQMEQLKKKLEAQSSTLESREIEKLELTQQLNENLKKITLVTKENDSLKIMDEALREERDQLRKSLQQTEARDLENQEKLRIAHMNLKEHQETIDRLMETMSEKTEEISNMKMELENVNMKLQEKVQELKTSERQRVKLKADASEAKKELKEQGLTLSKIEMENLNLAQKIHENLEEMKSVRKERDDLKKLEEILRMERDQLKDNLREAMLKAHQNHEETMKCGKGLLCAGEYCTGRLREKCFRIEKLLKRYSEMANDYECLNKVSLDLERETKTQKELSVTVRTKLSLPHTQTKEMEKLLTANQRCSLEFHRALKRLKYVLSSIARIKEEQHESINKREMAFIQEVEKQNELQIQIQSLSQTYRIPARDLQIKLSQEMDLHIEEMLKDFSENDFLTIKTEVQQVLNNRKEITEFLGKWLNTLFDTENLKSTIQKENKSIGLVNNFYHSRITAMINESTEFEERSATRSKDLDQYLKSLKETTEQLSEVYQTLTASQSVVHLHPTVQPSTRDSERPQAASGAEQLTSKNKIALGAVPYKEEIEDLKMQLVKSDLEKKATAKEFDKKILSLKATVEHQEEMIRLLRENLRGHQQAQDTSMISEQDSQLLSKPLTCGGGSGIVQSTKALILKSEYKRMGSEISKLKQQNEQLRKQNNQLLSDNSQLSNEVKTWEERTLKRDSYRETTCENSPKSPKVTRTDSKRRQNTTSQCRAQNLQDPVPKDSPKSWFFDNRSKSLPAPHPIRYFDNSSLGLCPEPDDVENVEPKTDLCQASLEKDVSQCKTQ

[6] = target: T1, Centromere-associated protein E; test: Uncompetitive binding affinity to microtubule-stimulated ATPase activity of C-terminal 6-his-tagged CENP-E (2 to 340 residues)(unknown origin) expressed in Escherichia coli BL21(DE3) assessed as apparent inhibition constant; settings: read-out: Ki(app); how it was run: as §1
[7] = target: T1, Centromere-associated protein E; test: Inhibition of ATPase activity of C-terminal 6-his-tagged CENP-E (2 to 340 residues)(unknown origin) expressed in Escherichia coli BL21(DE3) in presence of ATP
[8] = target: T1, Centromere-associated protein E; test: Uncompetitive-like binding affinity to C-terminal 6-his-tagged CENP-E (2 to 340 residues)(unknown origin) expressed in Escherichia coli BL21(DE3) assessed as apparent inhibition constant in presence of ATP; settings: read-out: Ki(app)

T1 sequence (Q02224 whole entry, the tested form may be a part): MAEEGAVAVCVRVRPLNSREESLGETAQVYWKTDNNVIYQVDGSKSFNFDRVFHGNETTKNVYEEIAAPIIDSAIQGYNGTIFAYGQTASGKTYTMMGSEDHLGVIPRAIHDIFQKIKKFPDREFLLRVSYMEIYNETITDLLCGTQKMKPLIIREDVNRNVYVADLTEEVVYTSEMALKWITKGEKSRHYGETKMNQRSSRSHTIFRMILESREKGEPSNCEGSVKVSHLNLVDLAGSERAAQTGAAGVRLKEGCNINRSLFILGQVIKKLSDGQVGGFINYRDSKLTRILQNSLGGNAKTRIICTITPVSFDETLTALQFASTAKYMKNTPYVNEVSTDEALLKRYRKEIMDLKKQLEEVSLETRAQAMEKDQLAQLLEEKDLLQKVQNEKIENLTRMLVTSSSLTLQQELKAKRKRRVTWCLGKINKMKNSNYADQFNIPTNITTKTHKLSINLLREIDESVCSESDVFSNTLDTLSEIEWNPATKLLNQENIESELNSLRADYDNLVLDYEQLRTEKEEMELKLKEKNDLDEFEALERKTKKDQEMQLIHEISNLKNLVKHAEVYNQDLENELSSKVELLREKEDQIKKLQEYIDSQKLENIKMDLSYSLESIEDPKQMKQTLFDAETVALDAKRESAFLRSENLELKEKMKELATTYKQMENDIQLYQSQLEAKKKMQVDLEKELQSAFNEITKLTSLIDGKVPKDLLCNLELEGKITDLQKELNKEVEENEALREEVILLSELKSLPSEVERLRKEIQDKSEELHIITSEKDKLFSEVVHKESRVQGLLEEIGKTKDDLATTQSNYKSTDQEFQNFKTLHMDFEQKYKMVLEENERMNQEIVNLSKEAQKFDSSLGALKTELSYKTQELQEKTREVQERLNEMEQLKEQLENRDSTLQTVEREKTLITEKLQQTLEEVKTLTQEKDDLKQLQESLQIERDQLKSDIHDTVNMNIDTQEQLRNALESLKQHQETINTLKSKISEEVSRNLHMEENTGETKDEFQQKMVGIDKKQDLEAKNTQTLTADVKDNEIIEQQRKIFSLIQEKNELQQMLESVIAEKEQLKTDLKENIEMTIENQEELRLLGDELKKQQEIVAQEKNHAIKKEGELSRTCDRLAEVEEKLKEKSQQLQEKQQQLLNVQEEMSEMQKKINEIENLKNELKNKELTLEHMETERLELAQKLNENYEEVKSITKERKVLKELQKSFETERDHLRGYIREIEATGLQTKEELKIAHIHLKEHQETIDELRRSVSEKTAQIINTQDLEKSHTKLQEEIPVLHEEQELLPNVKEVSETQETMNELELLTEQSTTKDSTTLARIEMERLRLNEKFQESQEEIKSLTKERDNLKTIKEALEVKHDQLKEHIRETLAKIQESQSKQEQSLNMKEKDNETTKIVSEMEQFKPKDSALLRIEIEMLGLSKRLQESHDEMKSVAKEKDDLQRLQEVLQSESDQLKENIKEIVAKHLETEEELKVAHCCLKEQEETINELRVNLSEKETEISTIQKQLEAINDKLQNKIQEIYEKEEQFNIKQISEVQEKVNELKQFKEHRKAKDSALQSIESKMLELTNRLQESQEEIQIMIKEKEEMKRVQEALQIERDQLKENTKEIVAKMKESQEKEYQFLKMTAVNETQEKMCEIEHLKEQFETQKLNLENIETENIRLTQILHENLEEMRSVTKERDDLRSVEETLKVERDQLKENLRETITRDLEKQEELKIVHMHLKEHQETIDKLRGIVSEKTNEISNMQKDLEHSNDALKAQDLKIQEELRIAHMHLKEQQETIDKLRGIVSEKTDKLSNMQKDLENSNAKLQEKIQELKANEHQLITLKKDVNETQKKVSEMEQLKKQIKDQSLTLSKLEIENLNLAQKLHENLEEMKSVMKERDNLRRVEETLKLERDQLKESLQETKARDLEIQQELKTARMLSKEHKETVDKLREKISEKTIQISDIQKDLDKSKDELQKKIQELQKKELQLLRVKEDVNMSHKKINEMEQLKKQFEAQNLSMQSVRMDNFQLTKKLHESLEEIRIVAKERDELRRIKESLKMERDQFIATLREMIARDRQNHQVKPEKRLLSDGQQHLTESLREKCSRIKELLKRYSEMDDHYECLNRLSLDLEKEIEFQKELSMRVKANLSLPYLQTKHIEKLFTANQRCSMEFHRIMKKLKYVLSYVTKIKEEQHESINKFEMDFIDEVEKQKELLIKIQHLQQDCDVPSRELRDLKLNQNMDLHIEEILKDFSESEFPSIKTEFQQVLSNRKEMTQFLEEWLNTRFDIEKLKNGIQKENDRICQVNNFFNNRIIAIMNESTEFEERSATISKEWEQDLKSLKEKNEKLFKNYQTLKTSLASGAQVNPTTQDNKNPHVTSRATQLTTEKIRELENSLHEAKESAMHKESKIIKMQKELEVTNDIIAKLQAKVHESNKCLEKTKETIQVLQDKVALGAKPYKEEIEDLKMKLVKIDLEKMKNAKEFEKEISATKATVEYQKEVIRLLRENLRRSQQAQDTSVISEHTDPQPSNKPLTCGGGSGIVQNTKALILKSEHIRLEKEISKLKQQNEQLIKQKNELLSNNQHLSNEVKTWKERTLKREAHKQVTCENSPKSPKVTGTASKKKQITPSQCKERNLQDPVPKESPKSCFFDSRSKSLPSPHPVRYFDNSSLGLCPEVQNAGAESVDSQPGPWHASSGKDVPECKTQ

Ki [1] [nM] | IC50 [2] [nM] | Ki (Centromere protein E) [nM] | Ki [3] [nM] | Ki [4] [nM] | Ki [5] [nM] | Ki [6] [nM] | IC50 [7] [nM] | Ki [8] [nM] | SMILES
4.2 | 550 | 2.4 | 4400 | 73 | 89 | – | – | – | CNC(=O)C(Cc1ccc(C(=O)c2ccccc2)cc1)NC(=O)c1ccc(OC(C)C)c(Cl)c1 (stereo not given)
– | 3.7 | – | – | – | – | 4.7 | 7370 | 4.2 | Cc1cccn2cc(-c3ccc(C[C@@H](CCO)NC(=O)c4ccc(OC(C)C)c(C#N)c4)cc3)nc12
